In ChEMBL document CHEMBL1133709, “Acyclic analogues of deoxyadenosine 3',5'-bisphosphates as P2Y(1) receptor antagonists” (J Med Chem, 2000):
Activity calls are given as the source filed them. The calls are words filed in the database; no cut-off is given here.

What was measured:
[1] = target: P2Y purinoceptor 1 (Meleagris gallopavo) (UniProt P49652); test: P2Y purinoceptor 1 mediated PLC stimulation in turkey RBC, NE represents no effect
Summary of the method: (§1)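 Compound alone added to [3H]inositol-labeled turkey erythrocyte ghosts (~175 μg protein) with 1 μM GTPγS in Hepes pH 7.0 medium, 5 min at 30 °C. Total [3H]inositol phosphates quantified by anion-exchange chromatography. EC50 from four-parameter logistic fit, 3–8 independent curves. Efficacy relative to a maximal 2-MeSADP concentration in the same experiment; NE = no effect at 100 μM.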

[2] = Antagonism of PLC stimulation elicited by 10(nM) 2-Me SADP in turkey RBC; format: functional, Meleagris gallopavo
[3] = system: Meleagris gallopavo; test: Antagonism of PLC stimulation elicited by 30(nM) 2-Me SADP in turkey RBC; format: functional; set-up: concentration or dose not given beside the values; conditions: dose or concentration not given here
Summary of the method: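 Turkey erythrocytes labeled 18–24 h with 2-[3H]myo-inositol at 37 °C; ghost membranes with 1 μM GTPγS and test compound combined with 30 nM 2-MeSADP, 5 min at 30 °C, Hepes pH 7.0. [3H]inositol phosphates separated by anion exchange. IC50 for 50% inhibition of agonist response; at least three experiments, different membrane preparations, duplicate or triplicate assays.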

[4] = system: Meleagris gallopavo; test: Tested in vitro for effective concentration required for stimulation of phospholipase C (PLC) against [3H]inositol labeled Turkey Erythrocyte P2Y purinoceptor 1; format: functional; summary of the method: as §1
[5] = target: P2Y purinoceptor 1 (Meleagris gallopavo) (UniProt P49652); test: In vitro agonistic activity was determined for stimulation of PLC at Turkey erythrocyte P2Y purinoceptor 1; format: functional; summary of the method: as §1

Chain of P2Y purinoceptor 1 (Meleagris gallopavo) (P49652 whole entry): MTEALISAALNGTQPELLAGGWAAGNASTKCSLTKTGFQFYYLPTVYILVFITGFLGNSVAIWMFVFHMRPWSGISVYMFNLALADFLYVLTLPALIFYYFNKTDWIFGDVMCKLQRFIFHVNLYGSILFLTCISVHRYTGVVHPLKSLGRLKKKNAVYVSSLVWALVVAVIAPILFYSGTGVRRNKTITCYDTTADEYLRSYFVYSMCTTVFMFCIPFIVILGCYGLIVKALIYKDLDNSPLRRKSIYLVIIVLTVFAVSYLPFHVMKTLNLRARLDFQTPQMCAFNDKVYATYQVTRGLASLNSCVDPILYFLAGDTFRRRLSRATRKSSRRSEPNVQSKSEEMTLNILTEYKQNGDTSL

SMILES	PLC stimulation [1]	IC50 [2] [µM]	inhibition [3] [%]	EC50 [4] [µM]	Increase [5] [%]
CNc1nc(Cl)nc2c1ncn2CCC(COP(=O)(O)O)COP(=O)(O)O	inactive	0.84	99		
CNc1nc(Cl)nc2c1ncn2CC(=O)Nc1cc(CP(=O)(O)O)cc(CP(=O)(O)O)c1	inactive	15.5	94		
Nc1ncnc2c1ncn2CCC(COP(=O)(O)O)COP(=O)(O)O	inactive	> 50	63		
CNc1ncnc2c1ncn2C/C=C\CC(COP(=O)(O)O)COP(=O)(O)O (stereo in doubt; 15) [listing 1 of 2 here]		> 50			
CNc1ncnc2c1ncn2[C@H]1C[C@H](OP(=O)(O)O)[C@@H](COP(=O)(O)O)O1	inactive				
CNc1ncnc2c1ncn2CCCC(COP(=O)(O)O)COP(=O)(O)O	inactive	> 30	68		
CNc1nc(Cl)nc2c1ncn2[C@@H]1C[C@H](COP(=O)(O)O)[C@H](OP(=O)(O)O)C1	inactive	0.206	95		
CNc1ncnc2c1ncn2CCCCCC(COP(=O)(O)O)COP(=O)(O)O	inactive	100	56		
CNc1ncnc2c1ncn2C/C=C\CC(COP(=O)(O)O)COP(=O)(O)O (stereo in doubt; 16) [listing 1 of 2 here]		100			
CNc1nc(Cl)nc2c1ncn2[C@H]1C[C@H](OP(=O)(O)O)[C@@H](COP(=O)(O)O)O1	inactive	0.206	95		
CNc1ncnc2c1ncn2C/C=C\CC(COP(=O)(O)O)COP(=O)(O)O (stereo in doubt; 15) [listing 2 of 2 here]	inactive		77		
Nc1ncnc2c1ncn2[C@H]1C[C@H](OP(=O)(O)O)[C@@H](COP(=O)(O)O)O1		5.76	87	6.29	
CNc1nc(Cl)nc2c1ncn2CC(=O)N(CCOP(=O)(O)O)CCOP(=O)(O)O	inactive	14	89		
CNc1ncnc2c1ncn2CCCCC(COP(=O)(O)O)COP(=O)(O)O	inactive	> 50	65		
Nc1nc(Cl)nc2c1ncn2CCC(COP(=O)(O)O)COP(=O)(O)O	inactive	7.57	94		
Nc1ncnc2c1ncn2[C@@H]1C[C@H](COP(=O)(O)O)[C@H](OP(=O)(O)O)C1		2.53	73	7.21	27
CNc1ncnc2c1ncn2CCC(COP(=O)(O)O)COP(=O)(O)O	inactive	1.6	100		
CNc1ncnc2c1ncn2[C@@H]1C[C@H](COP(=O)(O)O)[C@H](OP(=O)(O)O)C1	inactive	0.331	99		
CNc1ncnc2c1ncn2C/C=C\CC(COP(=O)(O)O)COP(=O)(O)O (stereo in doubt; 16) [listing 2 of 2 here]	inactive		54		
